ChEMBL document CHEMBL1159038, “Synthetic studies on selective adenosine A2A receptor antagonists: synthesis and structure-activity relationships of novel benzofuran derivatives” (Bioorg Med Chem Lett, 2010)

What was measured:
[1] = biological target: Adenosine receptor A2a (Homo sapiens) (UniProt P29274); experiment: Inhibition of [3H]CGS21680 binding to human adenosine A2A receptor at 0.01 umol/L by scintillation counting
Summary of the method: (§1)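 Membranes from cells transfected with human A2A receptor, diluted 20-fold in 50 mmol/L Tris pH 7.4 with 120 mmol/L NaCl, 5 mmol/L KCl, 10 mmol/L MgCl2, 2 mmol/L CaCl2 and 2 U/mL adenosine deaminase. Incubated with [3H]CGS21680 (final 75 nmol/L) and test drug, 25 °C for 90 min. Filtered through 0.5% polyethyleneimine-treated filters, then scintillation counted. Nonspecific binding with 50 µmol/L NECA. Triplicate average.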

[2] = biological target: Adenosine receptor A2a (Homo sapiens) (UniProt P29274); experiment: Inhibition of [3H]CGS21680 binding to human adenosine A2A receptor at 0.1 umol/L by scintillation counting; summary of the method: as §1
[3] = biological target: Adenosine receptor A2a (Homo sapiens) (UniProt P29274); experiment: Inhibition of [3H]CGS21680 binding to human adenosine A2A receptor at 1 umol/L by scintillation counting; summary of the method: as §1
Mus musculus = experiment: Antiparkinsonian effect in mouse assessed as inhibition of CGS-21680-induced catalepsy at 10 mg/kg, po; format: functional
Summary of the method: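 Compounds were given orally at 10 mg/kg to mice. Catalepsy was induced with CGS, and inhibition of catalepsy is expressed as %.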

[4] = Intrinsic clearance in rat liver microsomes; format: ADME, Microsome
Summary of the method: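 Rat liver microsomal incubations gave the apparent intrinsic clearance (CL_int). This was corrected for the free fraction of compound in the incubation to give CL_int/f_m.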

[5] = biological target: T1, Adenosine receptor A1 (Homo sapiens) (UniProt P30542); experiment: Antagonist activity at human adenosine A1 receptor at 1 umol/L; format: functional
T1 sequence (whole entry): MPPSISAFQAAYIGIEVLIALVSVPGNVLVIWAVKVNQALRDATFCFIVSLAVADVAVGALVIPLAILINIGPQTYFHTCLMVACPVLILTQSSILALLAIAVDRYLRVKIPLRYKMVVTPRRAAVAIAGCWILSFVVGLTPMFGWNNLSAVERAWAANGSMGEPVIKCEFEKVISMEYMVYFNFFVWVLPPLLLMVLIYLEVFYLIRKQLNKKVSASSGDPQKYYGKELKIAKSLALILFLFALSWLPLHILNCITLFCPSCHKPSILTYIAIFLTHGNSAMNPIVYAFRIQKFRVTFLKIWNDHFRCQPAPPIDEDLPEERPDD

[6] = biological target: T1, Adenosine receptor A1 (Homo sapiens); experiment: Antagonist activity at human adenosine A1 receptor at 10 umol/L; format: functional
[7] = biological target: T2, Adenosine receptor A2b (Homo sapiens) (UniProt P29275); experiment: Antagonist activity at human adenosine A2B receptor at 1 umol/L; format: functional
T2 sequence (whole entry): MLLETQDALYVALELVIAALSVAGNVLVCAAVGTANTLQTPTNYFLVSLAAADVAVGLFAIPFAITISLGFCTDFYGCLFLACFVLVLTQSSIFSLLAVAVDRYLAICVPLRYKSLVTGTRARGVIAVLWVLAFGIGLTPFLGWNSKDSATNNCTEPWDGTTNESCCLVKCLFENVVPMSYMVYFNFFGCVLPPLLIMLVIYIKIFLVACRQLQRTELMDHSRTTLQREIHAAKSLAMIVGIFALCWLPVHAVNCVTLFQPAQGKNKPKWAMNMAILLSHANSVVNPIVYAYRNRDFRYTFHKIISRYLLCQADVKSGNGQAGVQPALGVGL

[8] = biological target: T2, Adenosine receptor A2b (Homo sapiens); experiment: Antagonist activity at human adenosine A2B receptor at 10 umol/L; format: functional

Chain of Adenosine receptor A2a (Homo sapiens) (P29274 whole entry): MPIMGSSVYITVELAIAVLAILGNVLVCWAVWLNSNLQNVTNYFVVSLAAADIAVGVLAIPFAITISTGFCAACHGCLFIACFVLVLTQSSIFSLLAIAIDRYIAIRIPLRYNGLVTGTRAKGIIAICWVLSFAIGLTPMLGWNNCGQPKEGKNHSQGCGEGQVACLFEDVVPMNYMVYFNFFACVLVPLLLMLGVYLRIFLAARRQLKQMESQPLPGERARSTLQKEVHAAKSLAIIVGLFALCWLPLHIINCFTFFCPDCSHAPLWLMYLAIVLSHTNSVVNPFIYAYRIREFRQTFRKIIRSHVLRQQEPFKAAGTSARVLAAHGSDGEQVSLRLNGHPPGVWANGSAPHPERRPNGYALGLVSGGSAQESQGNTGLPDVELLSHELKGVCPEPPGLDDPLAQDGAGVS

SMILES	inhibition [1] [%]	inhibition [2] [%]	inhibition [3] [%]	inhibition in vivo at 10 mg/kg (Mus musculus) [%]	CLint scaled [4] [mL/min/kg]	inhibition [5] [%]	inhibition [6] [%]	inhibition [7] [%]	inhibition [8] [%]
COc1ccc(-c2ccccc2)c2cc(C(=O)Nc3ccc(Cn4ccnc4)cc3)sc12	25	20							
CCOC(=O)c1ccc(-c2ccc(OC)c3oc(C(=O)Nc4ccccc4)cc23)cc1		-2	-8						
CNC(=O)c1cc2c(-c3ccccc3)ccc(OC)c2o1	57	88		18					
COc1ccc(-c2ccccc2)c2cc(NC(=O)Nc3ccc(F)cc3)oc12	22	37							
COc1ccc(-c2ccccc2)c2cc(C(=O)Nc3ccc(Cn4ccnc4)cc3)oc12	24	64	95	12	2600	9	10	1	1
COC(=O)c1ccc(OC)c2oc(C(=O)Nc3cccc(F)c3)cc12	14	58	86	48					
COC(=O)Nc1cc2c(-c3ccccc3)ccc(OC)c2o1	28	85		86					
COc1ccc(-c2ccccc2)c2cc(NC(=O)Oc3ccccc3)oc12	23	65		34					
COc1ccc(-c2ccccc2)c2cc(C(=O)Nc3ccncc3)oc12			100	40	580	20	77	21	58
COc1ccc(-c2ccccc2)c2cc(NC(=O)Oc3ccc(F)cc3)oc12	11	32							
COc1ccc(-c2ccc(Cl)cc2)c2cc(C(=O)Nc3ccncc3)oc12	18	28							
COC(=O)c1ccc(OC)c2oc(C(=O)Nc3ccccc3)cc12	6	49	86		758				
COC(=O)c1ccc(OC)c2oc(C(=O)Nc3ccc(Cn4ccnc4)cc3)cc12	40	80	98	0					
COc1ccc(-c2ccccc2)c2cc(C(=O)Nc3ccc(F)cc3)oc12	13	49	67						
COc1ccc(-c2csc(-c3ccc(C)nc3)n2)c2cc(C(=O)Nc3ccc(Cn4ccnc4)cc3)oc12	12	23	20						
COc1ccc(-c2csc(C)n2)c2cc(C(=O)Nc3ccc(F)cc3)oc12	1	15	60						
COc1ccc(NC(=O)c2cc3c(-c4csc(-c5ccccc5)n4)ccc(OC)c3o2)cc1	6	11							
COC(=O)c1ccc(OC)c2oc(C(=O)Nc3ccc(OC)cc3)cc12		53	91						
COc1ccc(-c2ccccc2)c2cc(C(=O)NN3CCOCC3)oc12	39	81	103	78	20.3	37	82	81	98
COc1ccc(-c2ccccc2)c2cc(C(=O)Nc3ccncc3)sc12	11	31							
COc1ccc(-c2ccc(Cl)cc2)c2cc(C(=O)Nc3ccc(Cn4ccnc4)cc3)oc12	8	33							
COC(=O)c1ccc(OC)c2oc(C(=O)Nc3ccc(Cl)cc3)cc12	1	43	77						
COc1ccc(-c2ccccc2)c2cc(NC(C)=O)oc12	62	91		28					
COc1ccc(-c2ccc(OC)c3oc(C(=O)Nc4ccc(Cn5ccnc5)cc4)cc23)cc1	24	63	90	54		-4			4
COc1ccc(-c2ccccc2)c2cc(C(=O)Nc3c(Cl)cncc3Cl)oc12	83	101		74					
COc1ccc(-c2csc(-c3ccc(C)nc3)n2)c2cc(C(=O)Nc3ccc(F)cc3)oc12	17	6	4						
